Test results reported in ChEMBL document CHEMBL6182829, “Developing peptide-based fusion inhibitors as an antiviral strategy utilizing coronin 1 as a template” (RSC Med Chem, 2025).
The source made the active and inactive calls. The calls are words filed in the database; no cut-off is given here. Where a SMILES comes first, the peptide text is derived from it.

Assays:
Lipid bilayer [1] = test: Binding affinity to DOPC/DOPE/DOPG/CH (50/30/10/10 mol%) small unilamellar vesicles assessed as membrane organization and dynamic by measuring increase in fluorescence intensity at 1:100 compound: lipid concentration by tryptophan fluorescence based spectrofluorometric analysis
Method in brief: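 Tryptophan fluorescence spectra of the peptide recorded in buffer and with SUVs. Lipid:peptide 100:1, total lipid 200 μM, in 10 mM TES, 100 mM NaCl, 1 mM CaCl2, 1 mM EDTA, pH 7.4. At least three independent measurements averaged.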

Lipid bilayer [2] = test: Disruption of interfacial region in DOPC/DOPE/DOPG/CH (50/30/10/10 mol%) small unilamellar vesicles at 2 to 10 uM by TMA-DPH based fluorescence anisotropy; details: dose 2-10 µM
Method in brief: (§1)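 TMA-DPH steady-state anisotropy in SUVs (200 μM total lipid) across a range of peptide concentrations. Excitation 360 nm, emission 428 nm, 5 nm slits. Buffer 10 mM TES, 100 mM NaCl, 1 mM CaCl2, 1 mM EDTA, pH 7.4, 37 °C. Anisotropy from polarised intensities with G-factor correction; mean ± S.E. of at least three measurements.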

Lipid bilayer [3] = test: Disruption of interfacial region in DOPC/DOPE/DOPG (60/30/10 mol%) small unilamellar vesicles at 2 to 10 uM by TMA-DPH based fluorescence anisotropy; details: dose 2-10 µM; method in brief: as §1
Lipid bilayer [4] = test: Inhibition of PEG-induced DOPC/DOPE/DOPG/CH (40/30/10/20 mol%) (20 CH) small unilamellar vesicles fusion assessed as content mixing at 1:100 compound: lipid concentration preincubated for 10 mins followed by PEG addition by spectrofluorometric analysis
Method in brief: (§2)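 Content mixing by Tb3+/DPA complex fluorescence. Vesicles loaded with 8 mM TbCl3 or 80 mM DPA, external probe removed by gel filtration. Mixed 1:1 at 200 μM lipid; peptide 2 μM added 10 min before 6% (w/v) PEG, 37 °C. Normalised to co-encapsulated and detergent-treated samples.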

Lipid bilayer [5] = test: Disruption of interfacial region in DOPC/DOPE/DOPG/CH (40/30/10/20 mol%) small unilamellar vesicles at 2 to 10 uM by TMA-DPH based fluorescence anisotropy; details: dose 2-10 µM; method in brief: as §1
Lipid bilayer [6] = test: Inhibition of PEG-induced DOPC/DOPE/DOPG/CH (40/30/10/20 mol%) small unilamellar vesicles assessed as content leakage at 1:100 compound: lipid concentration preincubated for 10 mins followed by PEG addition by fluorescence based analysis (reference value: 11.1 +/- 0.4 %)
Method in brief: (§3)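 Leakage read as loss of fluorescence from vesicles co-encapsulating 8 mM TbCl3 and 80 mM DPA, external probe removed. Lipid 200 μM; peptide 2 μM added 10 min before 6% (w/v) PEG at 37 °C. 100% leakage set with 0.1% (w/v) Triton X-100.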

Influenza A virus H3N2 [7] = test: Antiviral activity against Influenza A virus X-31 (H3N2) infected in human A549 cells assessed as inhibition of viral infection incubated for 48 hrs post infection by hemagglutination assay (reference value: 4 No unit); assay type: functional
Lipid bilayer [8] = test: Inhibition of PEG-induced DOPC/DOPE/DOPG (60/30/10 mol%) small unilamellar vesicles assessed as content mixing at 1:100 compound: lipid concentration preincubated for 10 mins followed by PEG addition by fluorescence based analysis (reference value: 16.7 +/- 0.6 %); method in brief: as §2
Lipid bilayer [9] = test: Inhibition of PEG-induced DOPC/DOPE/DOPG/CH (40/30/10/20 mol%) small unilamellar vesicles assessed as increase in lipid mixing at 1:100 compound: lipid concentration preincubated for 10 mins followed by PEG addition by spectrofluorometric analysis relative to control
Method in brief: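 Lipid mixing followed as FRET dilution. Vesicles carrying 0.8 mol% NBD-PE and Rh-PE mixed 1:9 with probe-free vesicles at 200 μM lipid. Peptide 2 μM added 10 min before 6% (w/v) PEG at 37 °C. NBD donor intensity rise recorded over time; TX-100 defines complete mixing.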

Influenza A virus H3N2 [10] = test: Antiviral activity against Influenza A virus X-31 (H3N2) infected in MDCK cells assessed as inhibition of viral infection preincubated for 48 hrs followed by viral infection for 45 mins by MTT assay; assay type: functional, organism-based; details: X-31, MDCK
Method in brief: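 A549 or MDCK cells seeded 1.5 × 10^4 per well, grown 24 h. Virus premixed with two-fold serial peptide dilutions in serum-free medium with trypsin (2.5 μg ml-1). Cells infected 45 min at 37 °C, washed, then kept 48 h in medium with 0.1% FBS, 0.3% BSA and trypsin. MTT 4 h, absorbance 570 nm. CPE inhibition normalised to cell and virus controls, dose-response fit for EC50; at least 3 sets.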

Lipid bilayer [11] = test: Inhibition of PEG-induced DOPC/DOPE/DOPG/CH (40/30/10/20 mol%) small unilamellar vesicles assessed as content mixing at 1:100 compound: lipid concentration preincubated for 10 mins followed by PEG addition by spectrofluorometric analysis relative to control; method in brief: as §2
Lipid bilayer [12] = test: Inhibition of PEG-induced DOPC/DOPE/DOPG/CH (50/30/10/10 mol%) small unilamellar vesicles assessed as content leakage at 1:100 compound: lipid concentration preincubated for 10 mins followed by PEG addition by fluorescence based analysis relative to control; method in brief: as §3
Influenza A virus H3N2 [13] = test: Antiviral activity against Influenza A virus X-31 (H3N2) infected in MDCK cells assessed as reduction in viral M1 protein expression level incubated for 48 hrs post infection by Western blot analysis; assay type: functional, organism-based
Method in brief: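 Cells seeded at 0.25 × 10^6 per well and co-infected with virus–peptide mixtures as in the CPE assay. Lysed in RIPA with protease inhibitor 48 h post-infection, protein by BCA. Run on 12% SDS-PAGE, transferred to PVDF, blocked in 3% milk. Probed with anti-M1 (1:1000) and HRP anti-mouse IgG (1:10 000); β-actin as loading control after stripping.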

Lipid bilayer [14] = test: Reduction of apparent rotational correlation time in DOPC/DOPE/DOPG/CH (40/30/10/20 mol%) small unilamellar vesicles at 2 to 10 uM by TMA-DPH anisotropy analysis; details: dose 2-10 µM
Method in brief: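 Apparent rotational correlation time of TMA-DPH from the Perrin equation, combining steady-state anisotropy and mean lifetime with r0 = 0.4. SUVs at 200 μM lipid with varying peptide, in TES/NaCl/CaCl2/EDTA buffer pH 7.4 at 37 °C; at least three measurements.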

Influenza A virus H3N2 [15] = test: Antiviral activity against Influenza A virus X-31 (H3N2) infected in human A549 cells assessed as reduction in virus-induced cytopathic effect preincubated for 48 hrs followed by viral infection for 45 mins by light microscopic analysis; assay type: functional, organism-based; details: time 2925.0 min
Method in brief: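 A549 cells infected with virus–peptide mixtures at increasing peptide concentrations, then assessed by light microscopy for cytopathic effect 48 h after infection.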

Lipid bilayer [16] = test: Inhibition of PEG-induced DOPC/DOPE/DOPG (60/30/10 mol%) small unilamellar vesicle assessed as content leakage at 1:100 compound: lipid concentration preincubated for 10 mins followed by PEG addition by fluorescence based analysis (reference value: 11.7 +/- 0.4 %); method in brief: as §3

## CC[C@H](C)[C@H](NC(=O)[C@H](CC(C)C)NC(=O)[C@H](C)NC(=O)[C@@H](NC(=O)[C@H](Cc1ccccc1)NC(=O)[C@H](CCCCN)NC(=O)[C@@H]1CCCN1C(=O)[C@H](CC(N)=O)NC(=O)[C@@H](NC(=O)[C@H](C)NC(=O)[C@H](CS)NC(=O)[C@H](Cc1ccccc1)NC(=O)CNC(=O)[C@H](CO)NC(=O)[C@H](CC(=O)O)NC(=O)[C@H](Cc1c[nH]c2ccccc12)NC(=O)[C@@H](NC(=O)[C@@H](N)[C@@H](C)O)[C@@H](C)O)C(C)C)C(C)C)C(=O)N[C@@H](CS)C(=O)N[C@@H](CC(=O)O)C(=O)N[C@@H](Cc1c[nH]c2ccccc12)C(=O)N[C@@H](CO)C(=O)NCC(=O)O (H-TTWDSGFCAVNPKFVALICDWSG-OH)
Lipid bilayer [1]
  Activity: Active
Lipid bilayer [2]
  Activity: Active
Lipid bilayer [3]
  Activity: Active
Lipid bilayer [4]
  inhibition: Active
Lipid bilayer [5]
  Activity: Active; Less Stiff In Membranes
Lipid bilayer [6]
  inhibition: 14.4%
Influenza A virus H3N2 [7]
  Activity: 0
Lipid bilayer [8]
  inhibition: 9.8%
Lipid bilayer [9]
  inhibition: 8%
Influenza A virus H3N2 [10]
  EC50: ~21.6 µM
Lipid bilayer [11]
  inhibition: 33%
Lipid bilayer [12]
  inhibition: 40%
Influenza A virus H3N2 [13]
  Activity: Dose-dependent-effect
Lipid bilayer [14]
  Activity: Active
Influenza A virus H3N2 [15]
  Activity: Dose-dependent-effect
Lipid bilayer [16]
  inhibition: 8.7%
